# Laboratory results: ChEMBL document CHEMBL5500386, “Design, synthesis and bioactivity evaluation of 4-hydroxycoumarin derivatives as potential anti-inflammatory agents against acute lung injury and colitis” (Eur J Med Chem, 2024)
# The source made the active and inactive calls. No cut-off for these calls is given here.
# System: J774.A1
# Assay: Antiinflammatory activity in LPS-induced mouse J774.a1 cells assessed as inhibition of IL-6 production at 10 uM pretreated for 2 hrs followed by LPS stimulation and measured after 30 mins by ELISA relative to control
# Type: functional
# Details: time 2.5 hrs
# Procedure, shortened: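 J774A.1 cells (DMEM, 10 % FBS, 37 °C) treated with 10 μM compound or 4-HC for 2 h, then LPS. After 30 min, IL-6 in medium measured by ELISA. Result is % inhibition, mean ± SEM of three independent experiments.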
SMILES,inhibition at 10 µM,inhibition
CC(=O)N1CCN(CCCOc2cc(=O)oc3ccccc23)CC1,42.3%,–
O=c1cc(OCCN2CCN(CCO)CC2)c2ccccc2o1,48.8%,–
O=c1cc(OCCOCCN2CCNCC2)c2ccccc2o1,50.1%,–
O=c1cc(OCCCN2CCN(CCO)CC2)c2ccccc2o1,51.3%,–
O=c1cc(OCCCNCCCN2CCCC2)c2ccccc2o1,54.4%,–
O=c1cc(OCCCNCCCN2CCOCC2)c2ccccc2o1,–,inactive
O=c1cc(OCCCNCCc2cccs2)c2ccccc2o1,–,inactive
O=c1cc(OCCCCN2CCOCC2)c2ccccc2o1,–,inactive
CCN1CCN(CCCOc2cc(=O)oc3ccccc23)CC1,30.1%,–
O=c1cc(OCCN2CCOCC2)c2ccccc2o1,17.5%,–
O=c1cc(O)c2ccccc2o1 [4-HYDROXYCOUMARINS],17.3%,–
O=c1cc(OCCNCCc2cccs2)c2ccccc2o1,34.7%,–
CN(C)CCCOc1cc(=O)oc2ccccc12,–,inactive
O=c1cc(OCCCN2CCCC2)c2ccccc2o1,39%,–
O=c1cc(OCCNCCCN2CCOCC2)c2ccccc2o1,21.8%,–
CC1CCCN(CCOc2cc(=O)oc3ccccc23)C1 (centres undefined),48.8%,–
CC1CCCN(CCCOc2cc(=O)oc3ccccc23)C1 (centres undefined),–,inactive
COCCN1CCN(CCCOc2cc(=O)oc3ccccc23)CC1,–,inactive
O=c1cc(OCC2CO2)c2ccccc2o1 (centres undefined),–,inactive
COCCN1CCN(CCOc2cc(=O)oc3ccccc23)CC1,–,inactive
COc1cccc(COc2cc(=O)oc3ccccc23)c1,50.4%,–
Cc1cc(C)cc(COc2cc(=O)oc3ccccc23)c1,17.5%,–
CCN1CCN(CCOc2cc(=O)oc3ccccc23)CC1,18.1%,–
O=c1cc(OCc2cccc(F)c2)c2ccccc2o1,4.36%,–
O=c1cc(OCCN2CCN(C3CC3)CC2)c2ccccc2o1,–,inactive

# System: J774.A1
# Assay: Cytotoxicity against mouse J774.A1 cells assessed as reduction in cell viability at 10 uM measured after 24 hrs by MTT assay
# Type: toxicity, cell-based
# Details: j774.a1, 24 h
# Procedure, shortened: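 J774A.1 cells seeded and incubated 24 h, then exposed to 10 μM compound for 24 h. MTT (5.0 mg/mL) added as 10 % for 4 h, formazan dissolved in DMSO with 30 min shaking, absorbance read at 490 nm. Expressed as % of control.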
row,SMILES,Activity
1,CC(=O)N1CCN(CCCOc2cc(=O)oc3ccccc23)CC1,Non-Toxic
2,O=c1cc(OCCOCCN2CCNCC2)c2ccccc2o1,Non-Toxic
3,O=c1cc(OCCCN2CCN(CCO)CC2)c2ccccc2o1,Non-Toxic

# System: Mus musculus
# Assay: Protection against LPS-induced C57BL/6 mouse model of acute lung injury assessed as reduction in IL-6 level in serum at 20 mg/kg, po administered 3 times for every 12 hrs followed by LPS stimulation at 5 mg/kg and measured after 6 hrs by ELISA
# Type: functional, organism-based
# Details: time 30.0 hrs
# Procedure, shortened: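 C57BL/6 mice, 6 per group. Gavaged at 20 mg/kg three times at 12 h intervals; controls received saline, and dexamethasone 20 mg/kg served as reference. After the last dose, LPS 5 mg/kg given intratracheally. At 6 h, blood collected for serum IL-6 by ELISA. Left lung lavaged with 3 × 200 μL saline, and BALF assayed for IL-6, total protein and neutrophil count. Mean ± SEM, n = 6.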
row,SMILES,Activity
1,C[C@@H]1C[C@H]2[C@@H]3CCC4=CC(=O)C=C[C@]4(C)[C@@]3(F)[C@@H](O)C[C@]2(C)[C@@]1(O)C(=O)CO,Active
